1 compound from ChEMBL document CHEMBL3351394 (J Med Chem, 2014) can be followed below.

For one series, the target named is T1, Bile acid receptor (Homo sapiens, UniProt Q96RI1).
T1 sequence (Q96RI1 whole entry): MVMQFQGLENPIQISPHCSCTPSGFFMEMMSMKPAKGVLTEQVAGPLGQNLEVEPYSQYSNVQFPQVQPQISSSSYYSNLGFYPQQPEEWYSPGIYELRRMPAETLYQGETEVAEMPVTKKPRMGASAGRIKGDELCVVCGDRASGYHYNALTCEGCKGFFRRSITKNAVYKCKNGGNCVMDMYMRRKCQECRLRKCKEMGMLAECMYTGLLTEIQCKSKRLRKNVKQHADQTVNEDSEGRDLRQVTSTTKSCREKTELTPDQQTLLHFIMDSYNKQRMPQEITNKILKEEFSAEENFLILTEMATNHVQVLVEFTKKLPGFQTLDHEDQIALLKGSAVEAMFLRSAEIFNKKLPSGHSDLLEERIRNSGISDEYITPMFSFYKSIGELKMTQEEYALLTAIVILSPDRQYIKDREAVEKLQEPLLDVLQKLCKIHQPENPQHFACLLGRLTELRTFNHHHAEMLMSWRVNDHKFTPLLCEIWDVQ
Nature of the series: Agonist activity at human FXR expressed in human HeLa cells assessed as receptor activation by BSEP promoter-driven firefly luciferase reporter gene assay. It counts as cell-based. Particulars: read-out: EC50. (Reporter assays use an easily measured gene product as a stand-in for the process of interest.)

The target of series [1] is T2, Bile acid receptor (Homo sapiens) (UniProt Q96RI1).
T2 sequence (whole entry): T1 sequence (Q96RI1 whole entry)
The experiment in a line: Agonist activity at FXR in human HepG2 cells assessed as induction of SHP mrNA expression at 0.1 uM by quantitative PCR method. The series is classed as cell-based. In a few lines: (§1)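 HepG2 cells were seeded at 2 × 10⁶ per well. After 24 h they were switched to MEM with 1% charcoal-stripped FCS, and 24 h later dosed with compound (0.1, 0.3, 1, 3, 10 μM; 0.1% DMSO final) for 24 h. Total RNA was reverse transcribed and analysed by qPCR, GAPDH-normalized, ΔΔCt method. Samples were run in duplicate in ≥4 independent experiments.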

Series [2] addresses T2, Bile acid receptor (Homo sapiens). Nature of the series: Agonist activity at FXR in human HepG2 cells assessed as induction of CYP7A1 mrNA expression at 0.1 uM by quantitative PCR method. It counts as cell-based. In a few lines:
as §1

The target is the same in series [3]. Nature of the series: Agonist activity at FXR in human HepG2 cells assessed as induction of CYP7A1 mrNA expression at 0.3 uM by quantitative PCR method. It counts as cell-based. The gist of the method: as §1
For series [4] the target is unchanged. Nature of the series: Agonist activity at FXR in human HepG2 cells assessed as induction of CYP7A1 mrNA expression at 1 uM by quantitative PCR method. It counts as cell-based. In a few lines:
as §1

For series [5] the target is unchanged. Nature of the series: Agonist activity at FXR in human HepG2 cells assessed as induction of CYP7A1 mrNA expression at 3 uM by quantitative PCR method. The series is classed as cell-based. In a few lines: as §1
Series [6] has the same target. The experiment in a line: Agonist activity at FXR in human HepG2 cells assessed as induction of CYP7A1 mrNA expression at 10 uM by quantitative PCR method. The series is classed as cell-based. In a few lines: as §1
Series [7] has the same target. The experiment in a line: Agonist activity at FXR in human HepG2 cells assessed as induction of OSTalpha mrNA expression at 0.3 uM by quantitative PCR method. The series is classed as cell-based. In a few lines: as §1
The target is the same in series [8]. The experiment in a line: Agonist activity at FXR in human HepG2 cells assessed as induction of BSEP mrNA expression at 0.3 uM by quantitative PCR method. It counts as cell-based. In a few lines: as §1
Series [9] has the same target. The experiment in a line: Agonist activity at FXR in human HepG2 cells assessed as induction of BSEP mrNA expression at 3 uM by quantitative PCR method. It counts as cell-based. The gist of the method:
as §1

Series [10] shares this target. Nature of the series: Agonist activity at FXR in human HepG2 cells assessed as induction of IBABP mrNA expression at 0.1 uM by quantitative PCR method. The series is classed as cell-based.
The target is the same in series [11]. Nature of the series: Agonist activity at FXR in human HepG2 cells assessed as induction of IBABP mrNA expression at 0.3 uM by quantitative PCR method. It counts as cell-based.
Series [12] shares this target. The experiment in a line: Agonist activity at FXR in human HepG2 cells assessed as induction of IBABP mrNA expression at 10 uM by quantitative PCR method. It counts as cell-based.
In series [13] the target is T3, Peroxisome proliferator-activated receptor gamma (Homo sapiens) (UniProt P37231).
T3 sequence (whole entry): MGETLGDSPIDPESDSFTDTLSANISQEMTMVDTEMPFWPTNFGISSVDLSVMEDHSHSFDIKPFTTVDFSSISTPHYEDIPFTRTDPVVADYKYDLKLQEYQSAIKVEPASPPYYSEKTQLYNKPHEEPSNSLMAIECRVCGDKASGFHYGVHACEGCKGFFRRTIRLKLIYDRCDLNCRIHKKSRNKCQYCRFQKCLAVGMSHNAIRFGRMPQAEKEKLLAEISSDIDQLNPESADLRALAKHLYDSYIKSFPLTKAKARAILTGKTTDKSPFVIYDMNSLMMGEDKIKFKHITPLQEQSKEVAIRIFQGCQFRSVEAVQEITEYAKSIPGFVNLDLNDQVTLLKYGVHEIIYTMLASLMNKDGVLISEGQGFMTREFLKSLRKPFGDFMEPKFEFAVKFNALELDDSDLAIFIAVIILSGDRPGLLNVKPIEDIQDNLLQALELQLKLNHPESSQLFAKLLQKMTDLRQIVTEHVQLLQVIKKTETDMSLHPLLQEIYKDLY
The experiment in a line: (§2) Activity at GAL4-tagged PPARgamma (unknown origin) expressed in COS7 cells assessed as receptor transactivation by luciferase reporter gene assay. To be noted: COS-7. The series is classed as cell-based. In a few lines:
(§3)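 Each PPAR subtype was tested as a Gal4 fusion carrying the human hinge region and LBD (cDNA from human monocytes) in transiently transfected COS-7 cells (Lipofectamine LTX), with a pFR-Luc reporter and pRL-SV40 for normalization. Compound in 0.1% DMSO was added 5 h post-transfection and incubated overnight. Firefly/renilla RLU was scaled to 1 μM GW7647 (α), L165,041 (δ) or pioglitazone (γ).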

In series [14] the target is T4, Peroxisome proliferator-activated receptor gamma (Homo sapiens, UniProt P37231).
T4 sequence (P37231 whole entry): T3 sequence (whole entry)
Described as §2. The series is classed as cell-based, COS-7. The gist of the method: as §3

For series [15], the species on record is Homo sapiens. The experiment in a line: Selectivity index, ratio of EC50 for GAL4-tagged PPARdelta (unknown origin) to EC50 for human FXR.
Series [16] is filed under the species Homo sapiens. The experiment in a line: Selectivity index, ratio of EC50 for human TGR5 to EC50 for human FXR.
In another series the test system is HeLa. The experiment in a line: Cytotoxicity against human HeLa cells assessed as compound concentration causing reduction in cell viability by reporter gene assay. The series is classed as cell-based.
The test system of the next series is HepG2. The experiment in a line: Cytotoxicity against human HepG2 cells assessed as compound concentration causing reduction in cell viability by LDH release assay. It counts as cell-based. The gist of the method:
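HepG2 cells were plated at 3 × 10⁴ per well. After 24 h they were switched to DMEM with 1% FCS and treated for 48 h; 2% Triton X-100 added 2 h before reading served as 100%. LDH reagent was added to the supernatant for 20 min and absorbance read at 490/690 nm. Triplicates, ≥3 independent repeats.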

Take `COc1ccc(C(=O)Nc2cccc(C(=O)O)c2)c(NC(=O)c2ccc(C(C)(C)C)cc2)c1`: the EC50 (commonly the midpoint of the concentration-response curve) on Bile acid receptor was 0.008 µM; in series [14], 2.99 µM. Besides, the Activity in series [1] amounted to 239%; in [2], 52%; in series [3], 59%; in [4], 55%; in [5], 67%; in series [6] it was 57%. Also, the Activity in series [7] amounted to 198%; in series [8], 300%; in series [9] it was 326%; in [10], 188%; in series [11], 145%; in [12], 144%. Besides, the Activity result with HeLa and in the series with HepG2 was “>= 30 uM” in each case. In series [13], the Emax is 81%. Moreover, the Ratio EC50 in the series filed under Homo sapiens [15] and in the series filed under Homo sapiens [16] was more than 1000 throughout.
